Compound activity as filed in PubChem.
This is a sample that favours compounds with a hit; in the whole collection about 3.1% have one here.
KCNQ1 inh: blocks the human KCNQ1 potassium channel | P51787 | CHO-K1 KCNQ1, FluxOR thallium flux fluorescence; stronger effect = higher value | AID 2642 | 310,000 compounds, 1.3% hits | B-score at 10 µM;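 active = compounds whose thallium flux B-score, printed positive for inhibition, exceeds three library SD while starting fluorescence stays within three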;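 also: channel opened by potassium depolarization with thallium stimulus after 20 min compound exposure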
KCNK9 inh: blocks the human KCNK9 two-pore domain potassium channel; B-score at 10 µM; AID 488922; HEK293 KCNK9, FluxOR thallium flux fluorescence; stronger effect = lower value; Q9NPC2; 310,000 compounds, 1.2% hits;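 active = ratio B-score over 3 SD below the library mean, with starting fluorescence within 5 SD of its mean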;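 also: negative B-score means less thallium flux so channel inhibition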
hERG protect: hERG (human) protection from proarrhythmic block; Q12809; CHO-hERG, FluxOR thallium flux, dofetilide IC70 present; activation (rescue from dofetilide block), less the hit threshold, % at 10 µM; 310,000 compounds, 0.51% hits;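 active = activation above the mean of controls blocked by dofetilide plus 5 SD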;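 also: thallium influx through hERG after potassium depolarization seen as dye fluorescence rise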
Target sequence (Q12809 whole entry, looked up): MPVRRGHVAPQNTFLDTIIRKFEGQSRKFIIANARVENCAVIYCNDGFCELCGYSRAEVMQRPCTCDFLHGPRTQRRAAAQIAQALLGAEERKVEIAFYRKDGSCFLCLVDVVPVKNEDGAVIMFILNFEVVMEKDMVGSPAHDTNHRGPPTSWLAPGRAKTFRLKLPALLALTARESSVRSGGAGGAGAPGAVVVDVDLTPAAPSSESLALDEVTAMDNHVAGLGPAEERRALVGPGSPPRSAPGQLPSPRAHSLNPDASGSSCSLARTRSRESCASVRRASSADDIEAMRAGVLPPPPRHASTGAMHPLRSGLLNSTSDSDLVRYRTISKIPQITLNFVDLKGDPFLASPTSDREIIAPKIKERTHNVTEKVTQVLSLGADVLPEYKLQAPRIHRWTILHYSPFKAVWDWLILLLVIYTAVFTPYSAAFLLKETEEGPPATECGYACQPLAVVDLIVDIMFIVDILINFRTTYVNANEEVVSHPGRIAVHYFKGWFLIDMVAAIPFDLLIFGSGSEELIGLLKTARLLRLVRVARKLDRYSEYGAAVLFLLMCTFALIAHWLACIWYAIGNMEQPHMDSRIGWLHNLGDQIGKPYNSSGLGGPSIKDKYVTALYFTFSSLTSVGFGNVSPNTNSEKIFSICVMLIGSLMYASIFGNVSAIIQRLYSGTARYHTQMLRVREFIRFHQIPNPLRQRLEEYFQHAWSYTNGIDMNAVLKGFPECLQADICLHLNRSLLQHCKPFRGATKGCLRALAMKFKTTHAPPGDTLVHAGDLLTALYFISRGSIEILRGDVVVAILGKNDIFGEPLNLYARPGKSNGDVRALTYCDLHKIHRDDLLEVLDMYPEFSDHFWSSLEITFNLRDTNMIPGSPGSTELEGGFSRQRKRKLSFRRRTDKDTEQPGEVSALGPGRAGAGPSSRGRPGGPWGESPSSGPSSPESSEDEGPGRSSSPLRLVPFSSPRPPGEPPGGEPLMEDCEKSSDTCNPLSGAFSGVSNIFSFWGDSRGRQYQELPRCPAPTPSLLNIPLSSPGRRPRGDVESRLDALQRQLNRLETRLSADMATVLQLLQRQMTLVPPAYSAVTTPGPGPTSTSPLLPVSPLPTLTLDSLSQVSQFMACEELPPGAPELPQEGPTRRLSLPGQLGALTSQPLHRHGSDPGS
KCNQ1 act: potentiators or activators of human KCNQ1 potassium channel; P51787; CHO-K1 KCNQ1, thallium flux FluxOR fluorescence; stronger effect = higher value; B-score at 10 µM; 310,000 compounds, 0.35% hits;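 active = fluorescence ratio B-score, a plate-corrected score, at least three library SD, with initial intensity B-score within 5 SD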
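Assay system: CHO-K1 cells stably expressing KCNQ1; Medium: assay buffer with matched DMSO; Also added: K+/Tl+ depolarizing stimulus; Dosing: single dose; Timing: dye 90 min, compound 20 min, room temperature; Measured by: kinetic FluxOR thallium fluorescence, 10-s 1-Hz baseline, 110-s post-stimulus read; Read-out: peak-minus-minimum fluorescence over initial fluorescence, negative-control normalized, B-scored.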
KCNK3 block: human KCNK3 channel inhibition, primary screen | O14649 | CHO-KCNK3 thallium flux, FluxOR fluorescence; stronger effect = lower value | B-score at 10 µM | 340,000 compounds, 0.84% hits | AID 602410;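 active = B-score under library mean minus 4 SD, starting fluorescence ratio at most library mean plus 5 SD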;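 also: more negative B-score means stronger inhibition of thallium flux through KCNK3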
Hits are given with their value.

Screening CCOC(=O)c1cc(-c2ccccc2)sc1NC(=O)C(C)C returned KCNQ1 inh inactive, KCNK9 inh inactive, hERG protect inactive, KCNQ1 act inactive and KCNK3 block inactive.
`Cc1ccc(CCNC(=O)CCn2c(=O)c3cccn3c3ccc(F)cc32)cc1` gave KCNQ1 inh inactive, KCNK9 inh inactive, hERG protect inactive, KCNQ1 act inactive and KCNK3 block inactive.
For Cc1cc(C)c2nc(NC(=O)C3CSC4(C)CCC(=O)N34)sc2c1 (stereo unspecified) the results were KCNK3 block inactive.
Screening Cc1ccc(-c2noc(C3CCCN(C(=O)c4cccc(F)c4)C3)n2)cc1 (stereo unspecified) returned KCNQ1 inh inactive, KCNK9 inh inactive, hERG protect inactive, KCNQ1 act inactive and KCNK3 block inactive.
For O=C(N/N=C/c1ccccn1)c1cc(Br)ccc1O the results were KCNQ1 inh inactive, KCNK9 inh inactive, hERG protect inactive, KCNQ1 act 10 and KCNK3 block inactive.
Screening CC(=O)NCc1ccc(-c2csc(NC(=O)CCc3nc4ccccc4c(=O)[nH]3)n2)s1 returned KCNK3 block inactive.
Screening O=C(NCCN1CCOCC1)c1cc(-c2ccccc2Cl)on1 returned KCNQ1 inh inactive, KCNK9 inh inactive, hERG protect 5.1, KCNQ1 act inactive and KCNK3 block inactive.
Cc1ccc(NC(=O)CSC(N)=O)cc1Cl was read as KCNQ1 inh inactive, KCNK9 inh -13.5, hERG protect inactive, KCNQ1 act inactive and KCNK3 block inactive.
`O=C(NCC1CCCCC1)c1cc(S(=O)(=O)N2CCOCC2)ccc1F` gave KCNK3 block inactive.
Screening CCCCCc1cc(=O)oc2c(C(CCN3CCCCC3)c3ccc(OC)cc3)c(OC)cc(OC)c12 (stereo unspecified) returned KCNQ1 inh 7, KCNK9 inh inactive, hERG protect inactive, KCNQ1 act inactive and KCNK3 block inactive.
For O=C(/C(=C/O)N=Nc1ccccc1)c1ccncc1 the results were KCNQ1 inh inactive, KCNK9 inh -7.6, hERG protect inactive, KCNQ1 act inactive and KCNK3 block inactive.
O=c1[nH]c(=S)[nH]c2nc(-c3ccccc3)cnc12 was read as KCNQ1 inh inactive, KCNK9 inh inactive, hERG protect inactive, KCNQ1 act inactive and KCNK3 block inactive.
`O=C(NC(=S)NC1CCCCC1)c1ccccc1` gave KCNQ1 inh inactive, KCNK9 inh inactive, hERG protect inactive, KCNQ1 act inactive and KCNK3 block inactive.
`COC(=O)c1sccc1NC(=O)c1c(Cl)cnn1C` gave KCNQ1 inh inactive, KCNK9 inh inactive, hERG protect inactive, KCNQ1 act inactive and KCNK3 block inactive.
For CC1Cc2ccccc2N1C(=S)NC(=O)c1ccc(Cl)cc1Cl (stereo unspecified) the results were KCNQ1 inh inactive, KCNK9 inh inactive, hERG protect 32, KCNQ1 act 24 and KCNK3 block inactive.
CCc1ccccc1NC(=O)CC(c1ccc(OC)cc1)n1cccc1 (stereo unspecified) was read as KCNQ1 inh inactive, KCNK9 inh inactive, hERG protect inactive, KCNQ1 act inactive and KCNK3 block inactive.
Screening FC(F)(F)c1cc(CO[C@@H]2CCCN[C@@H]2c2ccccc2)cc(C(F)(F)F)c1 returned KCNK3 block inactive.
CN(C(=S)NC(=O)c1ccccc1)C1CCCCC1 was read as KCNQ1 inh inactive, KCNK9 inh inactive, hERG protect 15, KCNQ1 act 11 and KCNK3 block inactive.
For O=C(C1=C[C@@H](c2ccc(Br)cc2)C[C@@H](OCc2ccc(CO)cc2)O1)N1CCN(Cc2ccccc2)CC1 the results were KCNQ1 inh inactive, KCNK9 inh inactive, hERG protect inactive, KCNQ1 act inactive and KCNK3 block inactive.
CC(=O)N1N=C(c2cccc([N+](=O)[O-])c2)OC1c1ccc(Br)cc1 (stereo unspecified) was read as KCNQ1 inh inactive, KCNK9 inh -6.97, hERG protect inactive, KCNQ1 act inactive and KCNK3 block inactive.
Screening COc1cccc(C(=O)NNC(=O)C(=O)Nc2cccc3ccccc23)c1 returned KCNQ1 inh inactive, KCNK9 inh inactive, hERG protect 42.5, KCNQ1 act 36 and KCNK3 block inactive.
For CSC(=S)N/N=C(\C)c1ccc(Br)cc1 the results were KCNQ1 inh inactive, KCNK9 inh inactive, hERG protect inactive, KCNQ1 act 41 and KCNK3 block inactive.
`COc1cc(OC)cc(C(=O)NC(=S)NNC(=O)[C@H]2C[C@@H]2c2ccccc2)c1` gave KCNQ1 inh inactive, KCNK9 inh inactive, hERG protect inactive, KCNQ1 act 15 and KCNK3 block inactive.
Screening CCCCC(CC)C(=O)Nc1ccc(C)c(O)c1 (stereo unspecified) returned KCNQ1 inh inactive, KCNK9 inh -7.48, hERG protect inactive, KCNQ1 act inactive and KCNK3 block inactive.
`CCc1ccc(/C=C\C(=O)N2CCCC2)cc1` gave KCNQ1 inh inactive, KCNK9 inh inactive, hERG protect inactive, KCNQ1 act inactive and KCNK3 block inactive.
Screening CCc1ccc(OCC(=O)N/N=C/c2cc([N+](=O)[O-])ccc2N2CCCCCC2)cc1 returned KCNQ1 inh inactive, KCNK9 inh -6.7, hERG protect inactive, KCNQ1 act inactive and KCNK3 block inactive.
`CC(C)(C)c1cc(O)c(C(C)(C)C)cc1O` gave KCNQ1 inh inactive, KCNK9 inh -8.51, hERG protect inactive and KCNQ1 act 8.
Screening COc1ccc(N(Cc2cc3cccc(C)c3[nH]c2=O)S(=O)(=O)c2ccc(Cl)cc2)cc1 returned KCNQ1 inh inactive, KCNK9 inh -7.5, hERG protect inactive, KCNQ1 act inactive and KCNK3 block inactive.
Screening COc1ccc(CNCCC(c2ccc(OC)cc2)c2ccccc2OC)cc1 (stereo unspecified) returned KCNQ1 inh inactive, KCNK9 inh inactive, hERG protect inactive, KCNQ1 act inactive and KCNK3 block inactive.
`O=C(CSc1ncccn1)NCc1cccc(Cl)c1` gave KCNQ1 inh inactive, KCNK9 inh inactive, hERG protect 6.3, KCNQ1 act inactive and KCNK3 block inactive.
O=C(N/N=C\c1ccc(-c2ccccc2[N+](=O)[O-])o1)C1COc2ccccc2O1 (stereo unspecified) was read as KCNQ1 inh inactive, KCNK9 inh -6.8, hERG protect inactive, KCNQ1 act inactive and KCNK3 block inactive.
COc1ccc(-c2noc(CSc3nnc(CCc4ccccc4)n3-c3ccccc3)n2)cc1OC was read as KCNQ1 inh inactive, KCNK9 inh inactive, hERG protect inactive, KCNQ1 act inactive and KCNK3 block -9.66.
`CCOc1ccc2[nH]c3c(=O)n(CCc4ccc(OC)cc4)cnc3c2c1` gave KCNQ1 inh inactive, KCNK9 inh inactive, hERG protect inactive, KCNQ1 act inactive and KCNK3 block inactive.
For O=c1c2ccccc2c(C=NCc2ccccn2)c(O)n1-c1ccccc1Cl the results were KCNQ1 inh inactive, KCNK9 inh inactive, hERG protect 8.0, KCNQ1 act inactive and KCNK3 block inactive.
Cc1csc(NC(=S)NC(=O)c2ccccc2)n1 was read as KCNQ1 inh inactive, KCNK9 inh inactive, hERG protect 4.7, KCNQ1 act inactive and KCNK3 block inactive.
Screening O=C(Cn1cnc2c(NCc3ccccc3)ncnc21)NCCc1cc2ccccc2[nH]1 returned KCNK3 block inactive.
